{"source": "paper PMC3061239", "about": "(Bioconjugate chemistry, 2010)", "key": {"[1]": {"assay": "Biodistribution of [^18F]7 in rats after i.v. injection", "type": "in vivo, Sprague-Dawley rats", "conditions": "for Distribution, blood / Distribution, bone / Distribution, brain / Distribution, fat / Distribution, heart / Distribution, kidney / Distribution, liver / Distribution, lung / Distribution, muscle / Distribution, pancreas / Distribution, spleen: male Sprague-Dawley rats, mean ± SD", "how_it_was_run": "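Adult male Sprague-Dawley rats (170–250 g) under 2–3 % isoflurane/O2 received ~20–25 μCi/100 μL tracer (formulated in 3% HSA) via lateral tail vein. Killed at 5, 30, 60, 120 min, 4–8 rats per time; bone and fat taken only at 5 and 60 min (4 rats). Tissues weighed and gamma-counted alongside injectate standard dilution. Expressed as %ID/g, mean ± SD; Student's t-test.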"}, "[2]": {"assay": "MicroPET imaging, myocardial tissue time-activity curves", "type": "in vivo", "conditions": "male Sprague-Dawley rats"}, "[3]": {"conditions": "5 min; cited from earlier work"}, "[4]": {"conditions": "5 min post-i.v. injection, rats"}}, "data": [{"compound": "O=C(O)CCCCCCCCCCCCCCc1ccc(OCC[18F])cc1", "note": "[[^18F]7, 15-(4-(2-[^18F]fluoroethoxy)phenyl)pentadecanoic acid]", "values": [{"measurement": "Ratio of activity heart:blood", "setting": "[1]; [4]", "value": 2.55}, {"measurement": "Ratio of activity heart:skeletal muscle", "setting": "[1]; [4]", "value": 8.3}, {"measurement": "Uptake in heart at 30 min as percentage of the 5 min activity", "setting": "[1]; 30 min post injection vs 5 min, rats", "value": 35, "unit": "%"}, {"measurement": "Uptake in heart relative to blood", "setting": "[1]; 120 min post injection, rats", "value": "approximately 1.4 fold"}, {"measurement": "Distribution, blood", "setting": "[1]; 5 min post i.v. injection", "value": "0.76 ± 0.05", "unit": "%ID/gram"}, {"measurement": "Distribution, blood", "setting": "[1]; 30 min post i.v. injection", "value": "0.75 ± 0.06", "unit": "%ID/gram"}, {"measurement": "Distribution, blood", "setting": "[1]; 60 min post i.v. injection", "value": "0.56 ± 0.06", "unit": "%ID/gram"}, {"measurement": "Distribution, blood", "setting": "[1]; 120 min post i.v. injection", "value": "0.26 ± 0.06", "unit": "%ID/gram"}, {"measurement": "metabolic defluorination (bone activity)", "setting": "[1]; bone activity between 5 and 60 min, rats", "value": "no significant metabolic defluorination"}, {"measurement": "Distribution, bone", "setting": "[1]; 5 min post i.v. injection", "value": "0.28 ± 0.01", "unit": "%ID/gram"}, {"measurement": "Distribution, bone", "setting": "[1]; 60 min post i.v. injection", "value": "0.33 ± 0.06", "unit": "%ID/gram"}, {"measurement": "Distribution, brain", "setting": "[1]; 5 min post i.v. injection", "value": "0.11 ± 0.01", "unit": "%ID/gram"}, {"measurement": "Distribution, brain", "setting": "[1]; 30 min post i.v. injection", "value": "0.13 ± 0.01", "unit": "%ID/gram"}, {"measurement": "Distribution, brain", "setting": "[1]; 60 min post i.v. injection", "value": "0.10 ± 0.01", "unit": "%ID/gram"}, {"measurement": "Distribution, brain", "setting": "[1]; 120 min post i.v. injection", "value": "0.06 ± 0.01", "unit": "%ID/gram"}, {"measurement": "Distribution, fat", "setting": "[1]; 5 min post i.v. injection", "value": "0.14 ± 0.02", "unit": "%ID/gram"}, {"measurement": "Distribution, fat", "setting": "[1]; 60 min post i.v. injection", "value": "0.17 ± 0.01", "unit": "%ID/gram"}, {"measurement": "Increase of activity in fat", "setting": "[1]; from 5 to 60 min, rats, P = 0.04", "value": 20, "unit": "%"}, {"measurement": "Distribution, heart", "setting": "[1]; 5 min post i.v. injection", "value": "2.00 ± 0.44", "unit": "%ID/gram"}, {"measurement": "Distribution, heart", "setting": "[1]; 30 min post i.v. injection", "value": "0.72 ± 0.10", "unit": "%ID/gram"}, {"measurement": "Distribution, heart", "setting": "[1]; 60 min post i.v. injection", "value": "0.86 ± 0.28", "unit": "%ID/gram"}, {"measurement": "Distribution, heart", "setting": "[1]; 120 min post i.v. injection", "value": "0.34 ± 0.04", "unit": "%ID/gram"}, {"measurement": "Distribution, kidney", "setting": "[1]; 5 min post i.v. injection", "value": "1.30 ± 0.09", "unit": "%ID/gram"}, {"measurement": "Distribution, kidney", "setting": "[1]; 30 min post i.v. injection", "value": "1.26 ± 0.08", "unit": "%ID/gram"}, {"measurement": "Distribution, kidney", "setting": "[1]; 60 min post i.v. injection", "value": "1.02 ± 0.15", "unit": "%ID/gram"}, {"measurement": "Distribution, kidney", "setting": "[1]; 120 min post i.v. injection", "value": "0.52 ± 0.07", "unit": "%ID/gram"}, {"measurement": "Distribution, liver", "setting": "[1]; 5 min post i.v. injection", "value": "2.71 ± 0.37", "unit": "%ID/gram"}, {"measurement": "Distribution, liver", "setting": "[1]; 30 min post i.v. injection", "value": "1.39 ± 0.09", "unit": "%ID/gram"}, {"measurement": "Distribution, liver", "setting": "[1]; 60 min post i.v. injection", "value": "0.81 ± 0.10", "unit": "%ID/gram"}, {"measurement": "Distribution, liver", "setting": "[1]; 120 min post i.v. injection", "value": "0.49 ± 0.07", "unit": "%ID/gram"}, {"measurement": "Distribution, lung", "setting": "[1]; 5 min post i.v. injection", "value": "1.26 ± 0.32", "unit": "%ID/gram"}, {"measurement": "Distribution, lung", "setting": "[1]; 30 min post i.v. injection", "value": "0.87 ± 0.06", "unit": "%ID/gram"}, {"measurement": "Distribution, lung", "setting": "[1]; 60 min post i.v. injection", "value": "0.95 ± 0.27", "unit": "%ID/gram"}, {"measurement": "Distribution, lung", "setting": "[1]; 120 min post i.v. injection", "value": "0.52 ± 0.06", "unit": "%ID/gram"}, {"measurement": "Distribution, muscle", "setting": "[1]; 5 min post i.v. injection", "value": "0.23 ± 0.03", "unit": "%ID/gram"}, {"measurement": "Distribution, muscle", "setting": "[1]; 30 min post i.v. injection", "value": "0.24 ± 0.04", "unit": "%ID/gram"}, {"measurement": "Distribution, muscle", "setting": "[1]; 60 min post i.v. injection", "value": "0.21 ± 0.02", "unit": "%ID/gram"}, {"measurement": "Distribution, muscle", "setting": "[1]; 120 min post i.v. injection", "value": "0.12 ± 0.01", "unit": "%ID/gram"}, {"measurement": "Distribution, pancreas", "setting": "[1]; 5 min post i.v. injection", "value": "0.73 ± 0.07", "unit": "%ID/gram"}, {"measurement": "Distribution, pancreas", "setting": "[1]; 30 min post i.v. injection", "value": "0.50 ± 0.03", "unit": "%ID/gram"}, {"measurement": "Distribution, pancreas", "setting": "[1]; 60 min post i.v. injection", "value": "0.42 ± 0.04", "unit": "%ID/gram"}, {"measurement": "Distribution, pancreas", "setting": "[1]; 120 min post i.v. injection", "value": "0.28 ± 0.02", "unit": "%ID/gram"}, {"measurement": "Distribution, spleen", "setting": "[1]; 5 min post i.v. injection", "value": "0.94 ± 0.05", "unit": "%ID/gram"}, {"measurement": "Distribution, spleen", "setting": "[1]; 30 min post i.v. injection", "value": "0.63 ± 0.07", "unit": "%ID/gram"}, {"measurement": "Distribution, spleen", "setting": "[1]; 60 min post i.v. injection", "value": "0.57 ± 0.11", "unit": "%ID/gram"}, {"measurement": "Distribution, spleen", "setting": "[1]; 120 min post i.v. injection", "value": "0.40 ± 0.06", "unit": "%ID/gram"}, {"measurement": "accumulation in bone on PET images", "setting": "[2]", "value": "no evidence of accumulation in bone"}]}, {"compound": "CCCCCCCCC([18F])CCCCC1CC1CC(=O)O", "note": "(racemic) [[^18F]FCPHA, trans-9-(RS)-[^18F]fluoro-3,4-(RS,RS) methyleneheptadecanoic acid]", "values": [{"measurement": "uptake in rat myocardium", "setting": "[3]", "value": "approximately 1.5 %ID/gram tissue"}]}]}
